Target: T1, Prostaglandin E2 receptor EP3 subtype (Homo sapiens, UniProt P43115)
T1 sequence (P43115 whole entry): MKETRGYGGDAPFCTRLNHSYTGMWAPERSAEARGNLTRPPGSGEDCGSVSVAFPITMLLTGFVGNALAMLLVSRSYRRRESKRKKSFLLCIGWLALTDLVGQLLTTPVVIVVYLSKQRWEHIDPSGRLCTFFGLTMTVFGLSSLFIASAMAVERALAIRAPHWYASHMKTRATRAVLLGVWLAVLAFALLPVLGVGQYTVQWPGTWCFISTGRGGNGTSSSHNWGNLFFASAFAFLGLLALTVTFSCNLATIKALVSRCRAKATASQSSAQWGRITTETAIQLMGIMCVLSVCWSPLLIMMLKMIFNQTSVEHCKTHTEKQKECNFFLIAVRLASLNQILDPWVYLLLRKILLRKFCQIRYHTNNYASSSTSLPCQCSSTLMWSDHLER
Assay: Displacement of [3H]PGE2 from human EP3 receptor at 20 uM in presence of normal buffer
Settings: not given

Compound | IC50 [nM]
Cn1cc(/C=C/C(=O)NS(=O)(=O)c2ccc(Cl)cc2Cl)c2c(Oc3ccc4ccccc4c3)cccc21 | 54.1
COc1cccc(Oc2cccc3c2c(/C=C/C(=O)NS(=O)(=O)c2ccc(F)c(F)c2)cn3C)c1 | 4.4
Cn1cc(/C=C/C(=O)NS(=O)(=O)c2ccccc2F)c2c(Oc3ccc4ccccc4c3)cccc21 | 11.9
Cn1cc(/C=C/C(=O)NS(=O)(=O)c2ccc(Cl)c(Cl)c2)c2c(Oc3ccc4ccccc4c3)cccc21 | 11.8
Cn1cc(/C=C/C(=O)NS(=O)(=O)c2cc(F)c(F)cc2F)c2c(Oc3ccc(F)cc3Cl)cccc21 | 18.1
Cn1cc(/C=C/C(=O)NS(=O)(=O)c2cc(F)cc(F)c2)c2c(Oc3ccc4ccccc4c3)cccc21 | 44.9
Cn1cc(/C=C/C(=O)NS(=O)(=O)c2cccc(Cl)c2)c2c(Oc3ccc4ccccc4c3)cccc21 | 15.7
Cn1cc(/C=C/C(=O)NS(=O)(=O)c2c(F)c(F)c(F)c(F)c2F)c2c(Oc3ccc4ccccc4c3)cccc21 | 5.1
Cn1cc(/C=C/C(=O)NS(=O)(=O)c2ccc(F)c(F)c2)c2c(Oc3cnc4ccccc4n3)cccc21 | 6.1
Cn1cc(/C=C/C(=O)NS(=O)(=O)c2ccc(Cl)cc2)c2c(Oc3ccc4ccccc4c3)cccc21 | 21.9
Cn1cc(/C=C/C(=O)NS(=O)(=O)c2ccc(F)cc2F)c2c(Oc3ccc4ccccc4c3)cccc21 | 3.5
Cn1cc(/C=C/C(=O)NS(=O)(=O)c2ccc(F)c(F)c2)c2c(Oc3ccc(F)cc3Cl)cccc21 | 13.8
Cn1cc(/C=C/C(=O)NS(=O)(=O)c2ccc(F)c(F)c2)c2c(Oc3ccc(Cl)c(F)c3)cccc21 | 23.4
Cn1cc(/C=C/C(=O)NS(=O)(=O)c2ccc(F)c(F)c2)c2c(Oc3ccc(Cl)cc3)cccc21 | 27.3
Cn1cc(/C=C/C(=O)NS(=O)(=O)c2cc(F)ccc2F)c2c(Oc3ccc4ccccc4c3)cccc21 | 6.5
Cn1cc(/C=C/C(=O)NS(=O)(=O)c2cc(F)c(F)cc2F)c2c(Oc3ccc(Cl)cc3Cl)cccc21 | 3.2
Cn1cc(/C=C/C(=O)NS(=O)(=O)c2cc(F)c(F)cc2F)c2c(Oc3ccc(Cl)c(F)c3)cccc21 | 6.7
Cn1cc(/C=C/C(=O)NS(=O)(=O)c2ccc(F)c(F)c2)c2c(Oc3ccc(F)cc3F)cccc21 | 18.5
Cn1cc(/C=C/C(=O)NS(=O)(=O)c2cc(F)c(F)cc2F)c2c(Oc3ccc(F)c(Cl)c3)cccc21 | 9.7

Target: Prostaglandin F2-alpha receptor (Homo sapiens, UniProt P43088)
Assay: Displacement of radioligand from FP receptor
Settings: not given

Chain of Prostaglandin F2-alpha receptor (P43088 whole entry): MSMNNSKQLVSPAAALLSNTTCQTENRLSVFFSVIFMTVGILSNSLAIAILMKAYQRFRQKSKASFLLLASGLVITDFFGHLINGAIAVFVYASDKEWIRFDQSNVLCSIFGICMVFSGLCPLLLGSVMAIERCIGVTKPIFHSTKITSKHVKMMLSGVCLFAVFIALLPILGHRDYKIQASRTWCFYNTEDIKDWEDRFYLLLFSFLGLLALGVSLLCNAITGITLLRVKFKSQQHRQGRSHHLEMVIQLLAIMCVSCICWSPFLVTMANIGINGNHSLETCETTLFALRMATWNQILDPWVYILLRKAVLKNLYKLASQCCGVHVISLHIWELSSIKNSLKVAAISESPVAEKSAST

Compound | IC50 [nM]
Cn1cc(/C=C/C(=O)NS(=O)(=O)c2cc(F)c(F)cc2F)c2c(Oc3ccc(Cl)cc3Cl)cccc21 | 3570
Cn1cc(/C=C/C(=O)NS(=O)(=O)c2cc(F)c(F)cc2F)c2c(Oc3ccc(Cl)c(F)c3)cccc21 | 2230
Cn1cc(/C=C/C(=O)NS(=O)(=O)c2cc(F)c(F)cc2F)c2c(Oc3ccc(F)c(Cl)c3)cccc21 | 3160

Target: T1, Prostaglandin E2 receptor EP3 subtype
Assay: Displacement of [3H]PGE2 from human EP3 receptor at 20 uM in presence of 10% human serum
Settings: not given

Compound | IC50 [nM]
Cn1cc(/C=C/C(=O)NS(=O)(=O)c2ccc(Cl)cc2Cl)c2c(Oc3ccc4ccccc4c3)cccc21 | 1540
Cn1cc(/C=C/C(=O)NS(=O)(=O)c2ccccc2F)c2c(Oc3ccc4ccccc4c3)cccc21 | 646
Cn1cc(/C=C/C(=O)NS(=O)(=O)c2ccc(Cl)c(Cl)c2)c2c(Oc3ccc4ccccc4c3)cccc21 | 92.9
Cn1cc(/C=C/C(=O)NS(=O)(=O)c2cc(F)c(F)cc2F)c2c(Oc3ccc(F)cc3Cl)cccc21 | 316
Cn1cc(/C=C/C(=O)NS(=O)(=O)c2cc(F)cc(F)c2)c2c(Oc3ccc4ccccc4c3)cccc21 | 157
Cn1cc(/C=C/C(=O)NS(=O)(=O)c2cccc(Cl)c2)c2c(Oc3ccc4ccccc4c3)cccc21 | 35
Cn1cc(/C=C/C(=O)NS(=O)(=O)c2ccc(F)c(F)c2)c2c(Oc3cnc4ccccc4n3)cccc21 | 217
Cn1cc(/C=C/C(=O)NS(=O)(=O)c2ccc(Cl)cc2)c2c(Oc3ccc4ccccc4c3)cccc21 | 1100
Cn1cc(/C=C/C(=O)NS(=O)(=O)c2ccc(F)cc2F)c2c(Oc3ccc4ccccc4c3)cccc21 | 115
Cn1cc(/C=C/C(=O)NS(=O)(=O)c2ccc(F)c(F)c2)c2c(Oc3ccc(F)cc3Cl)cccc21 | 146
Cn1cc(/C=C/C(=O)NS(=O)(=O)c2ccc(F)c(F)c2)c2c(Oc3ccc(Cl)c(F)c3)cccc21 | 612
Cn1cc(/C=C/C(=O)NS(=O)(=O)c2ccc(F)c(F)c2)c2c(Oc3ccc(Cl)cc3)cccc21 | 776
Cn1cc(/C=C/C(=O)NS(=O)(=O)c2cc(F)ccc2F)c2c(Oc3ccc4ccccc4c3)cccc21 | 157
Cn1cc(/C=C/C(=O)NS(=O)(=O)c2cc(F)c(F)cc2F)c2c(Oc3ccc(Cl)cc3Cl)cccc21 | 16.7
Cn1cc(/C=C/C(=O)NS(=O)(=O)c2cc(F)c(F)cc2F)c2c(Oc3ccc(Cl)c(F)c3)cccc21 | 53.9
Cn1cc(/C=C/C(=O)NS(=O)(=O)c2cc(F)c(F)cc2F)c2c(Oc3ccc(F)c(Cl)c3)cccc21 | 61.1

Target: Prostaglandin E2 receptor EP2 subtype (Homo sapiens, UniProt P43116)
Assay: Displacement of radioligand from EP2 receptor
Settings: not given

Chain of Prostaglandin E2 receptor EP2 subtype (P43116 whole entry): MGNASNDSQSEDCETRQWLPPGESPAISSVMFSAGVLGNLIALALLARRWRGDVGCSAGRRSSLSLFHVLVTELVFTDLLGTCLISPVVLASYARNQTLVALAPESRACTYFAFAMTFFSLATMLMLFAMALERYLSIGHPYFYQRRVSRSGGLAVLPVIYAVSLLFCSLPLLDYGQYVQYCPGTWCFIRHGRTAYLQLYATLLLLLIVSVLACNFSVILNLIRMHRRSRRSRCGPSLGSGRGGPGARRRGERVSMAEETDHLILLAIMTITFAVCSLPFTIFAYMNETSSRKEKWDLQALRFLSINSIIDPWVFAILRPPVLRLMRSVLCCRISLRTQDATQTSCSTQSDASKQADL

Compound | IC50 [nM]
Cn1cc(/C=C/C(=O)NS(=O)(=O)c2cc(F)c(F)cc2F)c2c(Oc3ccc(Cl)cc3Cl)cccc21 | 9300
Cn1cc(/C=C/C(=O)NS(=O)(=O)c2cc(F)c(F)cc2F)c2c(Oc3ccc(Cl)c(F)c3)cccc21 | 10000
Cn1cc(/C=C/C(=O)NS(=O)(=O)c2cc(F)c(F)cc2F)c2c(Oc3ccc(F)c(Cl)c3)cccc21 | > 10000

Tested on: not listed separately
Assay: Metabolic stability in rat liver microsome assessed as compound remaining at 5 uM after 30 mins
Assay type: ADME
Settings: liver microsomes, read-out: Stability
Method in brief: (§1)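 Liver microsomes at 0.8 mg/mL protein incubated with compound at 5 µM. Percent parent remaining after 30 min measured by LC–MS/MS.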

Compound | remaining at 0.5 h, 5 µM [%]
Cn1cc(/C=C/C(=O)NS(=O)(=O)c2cccc(Cl)c2)c2c(Oc3ccc4ccccc4c3)cccc21 | 33.3
Cn1cc(/C=C/C(=O)NS(=O)(=O)c2cc(F)c(F)cc2F)c2c(Oc3ccc(Cl)cc3Cl)cccc21 | 39.1

Target: T2, Prostaglandin E2 receptor EP1 subtype (Homo sapiens, UniProt P34995)
T2 sequence (P34995 whole entry): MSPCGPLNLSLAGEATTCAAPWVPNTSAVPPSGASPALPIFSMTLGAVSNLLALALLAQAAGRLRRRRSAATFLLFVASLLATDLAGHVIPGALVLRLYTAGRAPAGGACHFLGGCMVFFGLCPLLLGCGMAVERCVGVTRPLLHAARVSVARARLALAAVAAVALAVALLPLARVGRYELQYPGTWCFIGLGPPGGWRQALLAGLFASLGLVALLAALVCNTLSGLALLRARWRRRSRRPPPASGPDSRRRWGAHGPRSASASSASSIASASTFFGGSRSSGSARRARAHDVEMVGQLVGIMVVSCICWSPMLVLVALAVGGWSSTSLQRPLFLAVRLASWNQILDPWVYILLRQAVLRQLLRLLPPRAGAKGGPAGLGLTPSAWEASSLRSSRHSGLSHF
Assay: Displacement of radioligand from EP1 receptor
Settings: not given

Compound | IC50 [nM]
Cn1cc(/C=C/C(=O)NS(=O)(=O)c2cc(F)c(F)cc2F)c2c(Oc3ccc(Cl)c(F)c3)cccc21 | 1370
Cn1cc(/C=C/C(=O)NS(=O)(=O)c2cc(F)c(F)cc2F)c2c(Oc3ccc(F)c(Cl)c3)cccc21 | > 10000

Tested on: not listed separately
Assay: Metabolic stability in dog liver microsome assessed as compound remaining at 5 uM after 30 mins
Assay type: ADME, Canis lupus familiaris
Settings: liver microsomes, read-out: Stability
Method in brief: as §1

Compound | remaining at 0.5 h, 5 µM [%]
Cn1cc(/C=C/C(=O)NS(=O)(=O)c2cccc(Cl)c2)c2c(Oc3ccc4ccccc4c3)cccc21 | 80.6

Target: T3, Prostaglandin E2 receptor EP3 subtype (Homo sapiens) (UniProt P43115)
T3 sequence (whole entry): T1 sequence (P43115 whole entry)
Assay: Ratio IC50 for human EP3 receptor in presence of human serum to IC50 for human EP3 in absence of human serum
Settings: not given

Compound | Ratio IC50
Cn1cc(/C=C/C(=O)NS(=O)(=O)c2ccc(Cl)cc2Cl)c2c(Oc3ccc4ccccc4c3)cccc21 | 28.5
Cn1cc(/C=C/C(=O)NS(=O)(=O)c2ccccc2F)c2c(Oc3ccc4ccccc4c3)cccc21 | 54.3
Cn1cc(/C=C/C(=O)NS(=O)(=O)c2ccc(Cl)c(Cl)c2)c2c(Oc3ccc4ccccc4c3)cccc21 | 7.8
Cn1cc(/C=C/C(=O)NS(=O)(=O)c2cc(F)c(F)cc2F)c2c(Oc3ccc(F)cc3Cl)cccc21 | 17.5
Cn1cc(/C=C/C(=O)NS(=O)(=O)c2cc(F)cc(F)c2)c2c(Oc3ccc4ccccc4c3)cccc21 | 3.5
Cn1cc(/C=C/C(=O)NS(=O)(=O)c2cccc(Cl)c2)c2c(Oc3ccc4ccccc4c3)cccc21 | 2.2
Cn1cc(/C=C/C(=O)NS(=O)(=O)c2ccc(F)c(F)c2)c2c(Oc3cnc4ccccc4n3)cccc21 | 35.3
Cn1cc(/C=C/C(=O)NS(=O)(=O)c2ccc(Cl)cc2)c2c(Oc3ccc4ccccc4c3)cccc21 | 50.2
Cn1cc(/C=C/C(=O)NS(=O)(=O)c2ccc(F)cc2F)c2c(Oc3ccc4ccccc4c3)cccc21 | 32.7
Cn1cc(/C=C/C(=O)NS(=O)(=O)c2ccc(F)c(F)c2)c2c(Oc3ccc(F)cc3Cl)cccc21 | 10.5
Cn1cc(/C=C/C(=O)NS(=O)(=O)c2ccc(F)c(F)c2)c2c(Oc3ccc(Cl)c(F)c3)cccc21 | 26.3
Cn1cc(/C=C/C(=O)NS(=O)(=O)c2ccc(F)c(F)c2)c2c(Oc3ccc(Cl)cc3)cccc21 | 28.4
Cn1cc(/C=C/C(=O)NS(=O)(=O)c2cc(F)ccc2F)c2c(Oc3ccc4ccccc4c3)cccc21 | 24.3
Cn1cc(/C=C/C(=O)NS(=O)(=O)c2cc(F)c(F)cc2F)c2c(Oc3ccc(Cl)cc3Cl)cccc21 | 5.2
Cn1cc(/C=C/C(=O)NS(=O)(=O)c2cc(F)c(F)cc2F)c2c(Oc3ccc(Cl)c(F)c3)cccc21 | 8
Cn1cc(/C=C/C(=O)NS(=O)(=O)c2cc(F)c(F)cc2F)c2c(Oc3ccc(F)c(Cl)c3)cccc21 | 6.3

Tested on: not listed separately
Assay: Metabolic stability in human liver microsome assessed as compound remaining at 5 uM after 30 mins
Assay type: ADME
Settings: liver microsomes, read-out: Stability
Method in brief: as §1

Compound | remaining at 0.5 h, 5 µM [%]
Cn1cc(/C=C/C(=O)NS(=O)(=O)c2cccc(Cl)c2)c2c(Oc3ccc4ccccc4c3)cccc21 | 79
Cn1cc(/C=C/C(=O)NS(=O)(=O)c2cc(F)c(F)cc2F)c2c(Oc3ccc(Cl)cc3Cl)cccc21 | 74.7

Target: Prostaglandin E2 receptor EP4 subtype (Homo sapiens, UniProt P35408)
Assay: Displacement of radioligand from EP4 receptor
Settings: not given

Chain of Prostaglandin E2 receptor EP4 subtype (P35408 whole entry): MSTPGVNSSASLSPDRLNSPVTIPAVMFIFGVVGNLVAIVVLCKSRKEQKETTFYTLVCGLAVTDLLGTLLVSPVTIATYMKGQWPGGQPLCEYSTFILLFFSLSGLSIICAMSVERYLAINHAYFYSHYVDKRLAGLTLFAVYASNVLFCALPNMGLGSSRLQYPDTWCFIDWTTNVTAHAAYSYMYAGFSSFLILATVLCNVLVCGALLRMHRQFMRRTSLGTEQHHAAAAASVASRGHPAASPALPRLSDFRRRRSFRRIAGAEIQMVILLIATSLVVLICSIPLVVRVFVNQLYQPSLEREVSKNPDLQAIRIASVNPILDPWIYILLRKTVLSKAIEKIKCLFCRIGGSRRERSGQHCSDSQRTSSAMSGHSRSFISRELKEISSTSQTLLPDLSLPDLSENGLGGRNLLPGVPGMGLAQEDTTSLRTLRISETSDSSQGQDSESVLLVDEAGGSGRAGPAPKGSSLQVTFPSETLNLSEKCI

Compound | IC50 [nM]
Cn1cc(/C=C/C(=O)NS(=O)(=O)c2cc(F)c(F)cc2F)c2c(Oc3ccc(Cl)cc3Cl)cccc21 | > 10000
Cn1cc(/C=C/C(=O)NS(=O)(=O)c2cc(F)c(F)cc2F)c2c(Oc3ccc(Cl)c(F)c3)cccc21 | 10000
Cn1cc(/C=C/C(=O)NS(=O)(=O)c2cc(F)c(F)cc2F)c2c(Oc3ccc(F)c(Cl)c3)cccc21 | > 10000

Reference: ChEMBL document CHEMBL1153263, “3-Acrylamide-4-aryloxyindoles: synthesis, biological evaluation and metabolic stability of potent and selective EP3 receptor antagonists” (Bioorg Med Chem Lett, 2009)
